# Laboratory results as given in ChEMBL document CHEMBL4177770, “Discovery of MK-6169, a Potent Pan-Genotype Hepatitis C Virus NS5A Inhibitor with Optimized Activity against Common Resistance-Associated Substitutions” (J Med Chem, 2018).
# Substitutions are numbered along the chain they refer to.
# What was measured:
# [1] = AUC in Wistar Han rat at 100 mg/kg, po by LC/MS method; assay type: ADME, organism-based; conditions: in vivo
# Procedure, shortened: (§1)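 Single rising oral dose study in fed male Wistar Han rats, dosed PO in 10% TWEEN at the indicated doses. Plasma was obtained by centrifuging the blood, and compound levels were determined by LC/MS.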
# [2] = Drug level in Wistar Han rat at 10 mg/kg, po measured at 24 hrs by LC/MS method; assay type: ADME, organism-based; conditions: in vivo, read-out: Drug uptake
# Procedure, shortened: (§2)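 Male Wistar Han rats, two per dosing group, dosed orally at 10 mg/kg in 10% TWEEN. Plasma was separated from collected blood by centrifugation and analysed by LC/MS.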
# [3] = Half life in Wistar Han rat at 2 mg/kg, iv by LC/MS method; assay type: ADME, organism-based; conditions: in vivo
# Procedure, shortened: (§3)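 Male Wistar Han rats, two per group, dosed IV at 2 mg/kg in 60% PEG200. Plasma was obtained by centrifuging the blood, and compound concentrations were measured by LC/MS.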
# [4] = Oral bioavailability in Beagle dog at 5 mg/kg by LC/MS method; assay type: ADME, organism-based, Canis lupus familiaris; conditions: in vivo
# Procedure, shortened: (§4)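 Beagle dogs, two animals per dosing group. Oral dose was given in 10% TWEEN. Blood was collected and spun to plasma, and plasma compound levels were measured by LC/MS.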
# [5] = Clearance in Beagle dog at 1 mg/kg, iv by LC/MS method; assay type: ADME, organism-based, Canis lupus familiaris; conditions: in vivo
# Procedure, shortened: (§5)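 Beagle dogs, two animals per group, dosed IV at 1 mg/kg in 60% PEG200. Plasma was prepared from collected blood by centrifugation, and compound was quantified by LC/MS.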
# [6] = Cmax in Wistar Han rat at 100 mg/kg, po by LC/MS method; assay type: ADME, organism-based; set-up: dose 100 mg/kg, route oral; conditions: in vivo; procedure, shortened: as §1
# [7] = Cmax in Wistar Han rat at 300 mg/kg, po by LC/MS method; assay type: ADME, organism-based; set-up: dose 300 mg/kg, route oral; conditions: in vivo; procedure, shortened: as §1
# [8] = MRT in Wistar Han rat at 300 mg/kg, po by LC/MS method; assay type: ADME, organism-based; conditions: in vivo; procedure, shortened: as §1
# [9] = Drug level in Wistar Han rat at 300 mg/kg, po measured at 24 hrs by LC/MS method; assay type: ADME, organism-based; conditions: in vivo, read-out: Drug uptake; procedure, shortened: as §1
# [10] = biological target: T1, Nonstructural protein 5A (Hepatitis C virus) (UniProt Q5L478); experiment: Inhibition of NS5A in HCV genotype 4a infected in HuH7 replicon cells assessed as decrease in viral replication after 3 days by RT-PCR method; assay type: cell-based; conditions: Hepatitis C virus subtype 4a
# T1 sequence (whole entry): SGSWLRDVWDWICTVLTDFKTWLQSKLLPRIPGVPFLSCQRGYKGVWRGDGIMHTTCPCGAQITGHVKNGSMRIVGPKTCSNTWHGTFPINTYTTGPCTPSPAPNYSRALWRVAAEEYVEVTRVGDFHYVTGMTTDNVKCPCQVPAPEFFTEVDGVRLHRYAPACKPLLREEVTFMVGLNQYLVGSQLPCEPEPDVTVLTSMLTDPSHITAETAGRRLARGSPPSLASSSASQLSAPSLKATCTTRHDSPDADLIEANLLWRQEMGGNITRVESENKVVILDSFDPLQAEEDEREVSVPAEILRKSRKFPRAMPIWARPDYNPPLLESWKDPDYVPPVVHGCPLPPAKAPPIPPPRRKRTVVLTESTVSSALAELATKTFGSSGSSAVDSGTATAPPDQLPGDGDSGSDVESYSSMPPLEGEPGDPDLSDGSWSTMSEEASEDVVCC
# [11] = Tmax in Wistar Han rat at 300 mg/kg, po by LC/MS method; assay type: ADME, organism-based; conditions: in vivo; procedure, shortened: as §1
# [12] = biological target: T1, Nonstructural protein 5A (Hepatitis C virus); experiment: Inhibition of NS5A L31M mutant in HCV genotype 2b infected in HuH7 replicon cells assessed as decrease in viral replication after 3 days by RT-PCR method; assay type: cell-based; conditions: Hepatitis C virus subtype 2b
# [13] = MRT in Wistar Han rat at 10 mg/kg, po by LC/MS method; assay type: ADME, organism-based; conditions: in vivo; procedure, shortened: as §2
# [14] = Clearance in Wistar Han rat at 2 mg/kg, iv by LC/MS method; assay type: ADME, organism-based; conditions: in vivo; procedure, shortened: as §3
# [15] = test system: T2, Nonstructural protein 5A (Hepatitis C virus), Q5L478 [Y93H]; experiment: Inhibition of NS5A Y93H mutant in HCV genotype 1a infected in HuH7 replicon cells assessed as decrease in viral replication after 3 days by RT-PCR method; assay type: cell-based; conditions: Hepatitis C virus subtype 1a
# T2 sequence (whole entry): T1 sequence (whole entry) with Y93H
# [16] = Drug level in Beagle dog at 5 mg/kg, po measured at 24 hrs by LC/MS method; assay type: ADME, organism-based, Canis lupus familiaris; conditions: in vivo, read-out: Drug uptake; procedure, shortened: as §4
# [17] = Drug level in Wistar Han rat at 100 mg/kg, po measured at 24 hrs by LC/MS method; assay type: ADME, organism-based; conditions: in vivo, read-out: Drug uptake; procedure, shortened: as §1
# [18] = AUC in Wistar Han rat at 300 mg/kg, po by LC/MS method; assay type: ADME, organism-based; conditions: in vivo; procedure, shortened: as §1
# [19] = Tmax in Wistar Han rat at 10 mg/kg, po by LC/MS method; assay type: ADME, organism-based; conditions: in vivo; procedure, shortened: as §2
# [20] = Oral bioavailability in Wistar Han rat at 10 mg/kg by LC/MS method; assay type: ADME, organism-based; conditions: in vivo; procedure, shortened: as §2
# [21] = biological target: T1, Nonstructural protein 5A (Hepatitis C virus); experiment: Inhibition of NS5A in HCV genotype 1a infected in HuH7 replicon cells assessed as decrease in viral replication after 3 days by RT-PCR method; assay type: cell-based; conditions: Hepatitis C virus subtype 1a
# [22] = Tmax in Wistar Han rat at 100 mg/kg, po by LC/MS method; assay type: ADME, organism-based; conditions: in vivo; procedure, shortened: as §1
# [23] = Half life in Beagle dog at 1 mg/kg, iv by LC/MS method; assay type: ADME, organism-based, Canis lupus familiaris; conditions: in vivo; procedure, shortened: as §5
# [24] = AUC in Wistar Han rat at 10 mg/kg, po by LC/MS method; assay type: ADME, organism-based; conditions: in vivo; procedure, shortened: as §2
# [25] = Cmax in Beagle dog at 5 mg/kg, po by LC/MS method; assay type: ADME, organism-based, Canis lupus familiaris; set-up: dose 5 mg/kg, route oral; conditions: in vivo; procedure, shortened: as §4
# [26] = AUC in Beagle dog at 5 mg/kg, po by LC/MS method; assay type: ADME, organism-based, Canis lupus familiaris; conditions: in vivo; procedure, shortened: as §4
# [27] = biological target: T1, Nonstructural protein 5A (Hepatitis C virus); experiment: Inhibition of NS5A in HCV genotype 1b infected in HuH7 replicon cells assessed as decrease in viral replication after 3 days by RT-PCR method; assay type: cell-based; conditions: Hepatitis C virus subtype 1b
# [28] = biological target: T1, Nonstructural protein 5A (Hepatitis C virus); experiment: Inhibition of NS5A L31V mutant in HCV genotype 1a infected in HuH7 replicon cells assessed as decrease in viral replication after 3 days by RT-PCR method; assay type: cell-based; conditions: Hepatitis C virus subtype 1a
# [29] = Cmax in Wistar Han rat at 10 mg/kg, po by LC/MS method; assay type: ADME, organism-based; set-up: dose 10 mg/kg, route oral; conditions: in vivo; procedure, shortened: as §2
# [30] = biological target: T1, Nonstructural protein 5A (Hepatitis C virus); experiment: Inhibition of NS5A in HCV genotype 3a infected in HuH7 replicon cells assessed as decrease in viral replication after 3 days by RT-PCR method; assay type: cell-based; conditions: Hepatitis C virus subtype 3a
# [31] = MRT in Wistar Han rat at 100 mg/kg, po by LC/MS method; assay type: ADME, organism-based; conditions: in vivo; procedure, shortened: as §1
# [32] = test system: Hepatitis C virus subtype 1a; experiment: Resistance ratio of EC90 for NS5A Y93H mutant in HCV genotype 1a infected in HuH7 replicon cells to EC90 for NS5A in HCV genotype 1a infected in HuH7 replicon cells; assay type: cell-based
# [33] = Resistance ratio of EC90 for NS5A in HCV genotype 1b infected in HuH7 replicon cells to EC90 for NS5A in HCV genotype 1a infected in HuH7 replicon cells; assay type: cell-based
# [34] = Resistance ratio of EC90 for NS5A L31M mutant in HCV genotype 2b infected in HuH7 replicon cells to EC90 for NS5A in HCV genotype 1a infected in HuH7 replicon cells; assay type: cell-based
# [35] = test system: Hepatitis C virus subtype 1a; experiment: Resistance ratio of EC90 for NS5A L31V mutant in HCV genotype 1a infected in HuH7 replicon cells to EC90 for NS5A in HCV genotype 1a infected in HuH7 replicon cells; assay type: cell-based
# [36] = Resistance ratio of EC90 for NS5A in HCV genotype 3a infected in HuH7 replicon cells to EC90 for NS5A in HCV genotype 1a infected in HuH7 replicon cells; assay type: cell-based
# [37] = Resistance ratio of EC90 for NS5A in HCV genotype 4a infected in HuH7 replicon cells to EC90 for NS5A in HCV genotype 1a infected in HuH7 replicon cells; assay type: cell-based
SMILES,AUC [1],concentration at 24 h [2],half-life [3],bioavailability [4],clearance [5],Cmax [6],Cmax [7],MRT [8],concentration at 24 h [9],EC90 [10],Tmax [11],EC90 [12],MRT [13],clearance [14],EC90 [15],concentration at 24 h [16],EC90 [21],EC90 [27],EC90 [28],EC90 [30],further results
COC(=O)N[C@H](C(=O)N1CCC[C@H]1c1ncc(-c2cc(F)c3c(c2)O[C@@H](c2ccc(C4CC4)s2)n2c-3cc3cc(-c4cnc([C@@H]5CCCN5C(=O)[C@@H](NC(=O)OC)C5C[C@@H](C)O[C@H](C)C5)[nH]4)ccc32)[nH]1)C(C)C (stereo not given in full),2.07 µM·h,1 to 4 nM,3.6 h,18.7%,2.6 mL/min/kg,240 nM,510 nM,9.3 h,29 nM,7 pM,7 h,12 pM,6 h,11 mL/min/kg,15 pM,87 nM,4 pM,4 pM,4 pM,7 pM,concentration at 24 h [17]: 9 nM; AUC [18]: 5.58 µM·h; Tmax [19]: 3 h; bioavailability [20]: 6.3%; Tmax [22]: 3 h; half-life [23]: 11.3 h; AUC [24]: 0.31 to 0.93 µM·h; Cmax [25]: 640 nM; AUC [26]: 5.05 µM·h; Cmax [29]: 50 to 119 nM; MRT [31]: 7.6 h
COC(=O)N[C@H](C(=O)N1CCC[C@H]1c1ncc(-c2cc(F)c3c(c2)O[C@@H](c2ccc(C4CC4)s2)n2c-3cc3cc(-c4cnc([C@@H]5CCCN5C(=O)[C@@H](NC(=O)OC)C5C[C@@H](C)O[C@@H](C)C5)[nH]4)ccc32)[nH]1)C(C)C (stereo not given in full),1.95 µM·h,3 to 5 nM,5.1 h,8.5%,3 mL/min/kg,220 nM,390 nM,11 h,40 nM,7 pM,6 h,25 pM,9 h,11 mL/min/kg,27 pM,11 nM,4 pM,4 pM,5 pM,8 pM,concentration at 24 h [17]: 27 nM; AUC [18]: 4.08 µM·h; Tmax [19]: 4 h; bioavailability [20]: 5.9%; Tmax [22]: 2 h; half-life [23]: 7.2 h; AUC [24]: 0.33 to 0.92 µM·h; Cmax [25]: 330 nM; AUC [26]: 2.42 µM·h; Cmax [29]: 67 to 80 nM; MRT [31]: 17 h
COC(=O)N[C@H](C(=O)N1CCC[C@H]1c1ncc(-c2cc(F)c3c(c2)O[C@@H](c2ccc(C(F)(F)F)s2)n2c-3cc3cc(-c4cnc([C@@H]5CCCN5C(=O)[C@@H](NC(=O)OC)C5CCOCC5)[nH]4)ccc32)[nH]1)C(C)C,–,–,–,–,–,–,–,–,–,3 pM,–,10 pM,–,–,23 pM,–,3 pM,5 pM,5 pM,6 pM,Ratio [32]: < 10; Ratio [33]: < 10; Ratio [34]: < 10; Ratio [35]: < 10; Ratio [36]: < 10; Ratio [37]: < 10
